Here are results for 17 molecules from ChEMBL document CHEMBL1125217, “2-Pyridinone derivatives: a new class of nonnucleoside, HIV-1-specific reverse transcriptase inhibitors” (J Med Chem, 1991).

In one assay the test system is H9. Briefly: Concentration which inhibited >95% spread of HIV-1 strain IIIb infection in susceptible H-9 cell culture. The class given is functional. Conditions: Homo sapiens, read-out: CIC95. In outline: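 H9 human T-lymphoid cells in RPMI 1640 with 10% heat-inactivated FBS were pre-incubated one day with serial 2-fold inhibitor dilutions, then infected with HIV-1 IIIb at low multiplicity (<0.001). Inhibitor was kept present for 13-14 days. Spread was measured by p24 core antigen ELISA of supernatants. CIC95 is the concentration blocking >95% of spread.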
As to `CCc1cc(CCc2nc3ccccc3o2)c(O)nc1C`, the IC95 came to 200 nM.

For the molecule `CCc1cc(NCc2nc3c(C)ccc(C)c3o2)c(O)nc1C`, the IC95 turned out to be 150 nM.

For the molecule `CCc1cc(NCc2nc3c(Cl)ccc(Cl)c3o2)c(O)nc1C` [L-697661], the IC95 is 100 nM.

As for `CCc1cc(CCN2C(=O)c3ccccc3C2=O)c(O)nc1C`, the IC95 stood at 40000 nM.

For another assay, the target named is Human immunodeficiency virus type 1 reverse transcriptase (Human immunodeficiency virus 1, UniProt Q72547). Briefly: Inhibitory activity against HIV-1 reverse transcriptase (RT).
Settings: not given
Usually IC50 stands for the concentration that gives 50% inhibition. For the molecule `CCc1cc(NCc2ccc3ccccc3c2)c(=O)[nH]c1C`, the IC50 was determined as 440 nM.

`CCc1cc(CCc2nc3c(Cl)ccc(Cl)c3o2)c(O)nc1C` yielded an IC50 of 9.6 nM.

Consider `CCc1cc(CCc2cc3ccccc3o2)c(O)nc1C`, for which half-maximal inhibition (IC50) required 77 nM.

`CCc1cc(CCc2nc3ccccc3o2)c(O)nc1C` returned a half-inhibitory concentration (IC50) of 22 nM.

`CCc1cc(NCc2nc3c(C)ccc(C)c3o2)c(O)nc1C` showed an IC50 of 20 nM.

The molecule `CCc1cc(NCc2nc3c(Cl)ccc(Cl)c3o2)c(O)nc1C` [L-697661] yielded an IC50 of 19 nM.

`CCc1cc(CCN2C(=O)c3ccccc3C2=O)c(O)nc1C` came in with an IC50 of 3700 nM.

With `CCc1cc(CCc2nc3ccccc3s2)c(O)nc1C`, 370 nM corresponded to half-maximal inhibition (IC50).

With `CCc1cc(NCc2nc3ccccc3[nH]2)c(O)nc1C`, the midpoint of inhibition, the IC50, lay at 6400 nM.

The molecule `CCc1cc(NCc2nc3cccc(C)c3o2)c(O)nc1C` displayed a half-maximal inhibitory concentration (IC50) of 55 nM.

The molecule `CCc1cc(NCc2cc3ccccc3o2)c(O)nc1C` displayed an IC50 of 235 nM.

Molecule `CCc1cc(NCc2nc3ccccc3o2)c(O)nc1C` registered an IC50 of 210 nM.

Molecule `CCc1cc(NCc2nc3ccccc3s2)c(O)nc1C` came in with an IC50 of 350 nM.

`CCc1cc(CCc2nc3c(C)ccc(C)c3o2)c(=O)[nH]c1C`: the IC50 was 23 nM.

Take `CCc1cc(NCc2nc3c(C)cccc3o2)c(O)nc1C`: the IC50 was found to be 125 nM.

The test system of the next assay is MT4. Briefly: Concentration which inhibited >95% spread of HIV-1 strain IIIb infection in susceptible MT-4 cell culture. It is filed as functional. Conditions: Homo sapiens, read-out: CIC95. The method, boiled down: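 MT-4 human T-lymphoid cells in RPMI 1640 with 10% heat-inactivated FBS were infected en masse with HIV-1 IIIb (multiplicity 0.01) for 24 h. They were then washed and plated with serial 2-fold inhibitor dilutions for 3 more days. Spread was measured by p24 core antigen ELISA. CIC95 is the concentration blocking >95% of spread.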
Consider `Cc1ccnc2c1NC(=O)c1cccnc1N2C1CC1` [NEVIRAPINE], for which the IC95 came to 100 nM.

Consider `CCc1cc(CCc2nc3c(Cl)ccc(Cl)c3o2)c(O)nc1C`, for which the IC95 was 100 nM.

For `CCc1cc(CCc2nc3ccccc3o2)c(O)nc1C`, the IC95 worked out at 100 nM.

As to `CCc1cc(NCc2nc3c(C)ccc(C)c3o2)c(O)nc1C`, the IC95 was 50 nM.

As to `CCc1cc(NCc2nc3c(Cl)ccc(Cl)c3o2)c(O)nc1C` [L-697661], the IC95 amounted to 50 nM.

`CC(C)=CCN1Cc2cccc3[nH]c(=S)n(c23)C[C@@H]1C`: the IC95 is 200 nM.
